Measured values from ChEMBL document CHEMBL1165965, “Synthesis and structure-activity relationships of 1,2,3,4-tetrahydropyrido[2,3-b]pyrazines as potent and selective inhibitors of the anaplastic lymphoma kinase” (Bioorg Med Chem, 2010).

Columns and labels:
[1] = target: RAC-beta serine/threonine-protein kinase (Homo sapiens) (UniProt P31751); experiment: Inhibition of AKT2 at 1 uM
Procedure, shortened: (§1)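 Ambit KINOMEscan screen at a single concentration across a 250–400 kinase panel, recorded as percent inhibition. Selectivity was expressed as S(90), the fraction of kinases inhibited >90%.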

[2] = target: LIM domain kinase 2 (Homo sapiens) (UniProt P53671); experiment: Inhibition of LIMK2 at 1 uM
Sequence of LIM domain kinase 2 (Homo sapiens) (P53671 whole entry, looked up, the tested form may be a part): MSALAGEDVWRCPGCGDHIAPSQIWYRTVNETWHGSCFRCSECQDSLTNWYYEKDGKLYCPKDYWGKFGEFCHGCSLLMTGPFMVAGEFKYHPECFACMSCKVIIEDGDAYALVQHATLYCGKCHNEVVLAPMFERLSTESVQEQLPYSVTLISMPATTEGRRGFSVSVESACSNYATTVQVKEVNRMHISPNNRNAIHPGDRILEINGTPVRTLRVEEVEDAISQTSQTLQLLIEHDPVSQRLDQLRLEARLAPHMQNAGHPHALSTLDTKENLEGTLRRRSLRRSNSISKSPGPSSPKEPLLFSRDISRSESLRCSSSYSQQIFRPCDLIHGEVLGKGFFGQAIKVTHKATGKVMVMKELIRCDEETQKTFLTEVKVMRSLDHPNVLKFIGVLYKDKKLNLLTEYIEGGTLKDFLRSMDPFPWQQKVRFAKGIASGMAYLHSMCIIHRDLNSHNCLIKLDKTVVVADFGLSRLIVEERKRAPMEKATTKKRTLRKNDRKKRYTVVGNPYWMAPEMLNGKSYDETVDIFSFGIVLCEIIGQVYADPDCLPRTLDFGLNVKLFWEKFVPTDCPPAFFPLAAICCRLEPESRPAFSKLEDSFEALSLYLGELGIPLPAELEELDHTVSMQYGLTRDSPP
Procedure, shortened: (§2)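 Single-concentration screen on the Ambit KINOMEscan platform, run against a panel of 250–400 kinases. Per-kinase inhibition was also summarized as S(90), the fraction of kinases inhibited by more than 90%.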

[3] = target: LIM domain kinase 1 (Homo sapiens) (UniProt P53667); experiment: Inhibition of LIMK1 at 1 uM; procedure, shortened: as §2
Sequence of LIM domain kinase 1 (Homo sapiens) (P53667 whole entry, looked up, the tested form may be a part): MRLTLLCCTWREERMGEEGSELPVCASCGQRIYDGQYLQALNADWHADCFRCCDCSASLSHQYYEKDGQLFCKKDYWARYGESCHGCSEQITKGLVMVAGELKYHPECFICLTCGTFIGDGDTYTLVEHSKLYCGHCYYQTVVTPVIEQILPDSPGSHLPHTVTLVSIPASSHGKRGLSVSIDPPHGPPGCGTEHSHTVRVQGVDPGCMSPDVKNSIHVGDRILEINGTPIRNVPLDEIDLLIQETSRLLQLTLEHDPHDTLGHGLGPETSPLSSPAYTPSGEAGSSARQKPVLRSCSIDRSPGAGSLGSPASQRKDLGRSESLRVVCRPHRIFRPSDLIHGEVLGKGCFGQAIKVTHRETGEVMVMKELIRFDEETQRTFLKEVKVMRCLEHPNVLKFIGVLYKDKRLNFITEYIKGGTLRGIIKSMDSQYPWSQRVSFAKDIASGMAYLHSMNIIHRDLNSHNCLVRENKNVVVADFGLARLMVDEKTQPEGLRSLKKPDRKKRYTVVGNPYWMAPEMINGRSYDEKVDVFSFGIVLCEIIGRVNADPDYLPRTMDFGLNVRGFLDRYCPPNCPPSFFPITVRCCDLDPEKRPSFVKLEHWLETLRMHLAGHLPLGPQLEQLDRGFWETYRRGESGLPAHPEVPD

[4] = target: Tyrosine-protein kinase ABL1 (Homo sapiens) (UniProt P00519); experiment: Inhibition of ABL1 at 1 uM; procedure, shortened: as §1
[5] = target: Serine/threonine-protein kinase 24 (Homo sapiens) (UniProt Q9Y6E0); experiment: Inhibition of MST3 at 1 uM
Sequence of Serine/threonine-protein kinase 24 (Homo sapiens) (Q9Y6E0 whole entry, looked up): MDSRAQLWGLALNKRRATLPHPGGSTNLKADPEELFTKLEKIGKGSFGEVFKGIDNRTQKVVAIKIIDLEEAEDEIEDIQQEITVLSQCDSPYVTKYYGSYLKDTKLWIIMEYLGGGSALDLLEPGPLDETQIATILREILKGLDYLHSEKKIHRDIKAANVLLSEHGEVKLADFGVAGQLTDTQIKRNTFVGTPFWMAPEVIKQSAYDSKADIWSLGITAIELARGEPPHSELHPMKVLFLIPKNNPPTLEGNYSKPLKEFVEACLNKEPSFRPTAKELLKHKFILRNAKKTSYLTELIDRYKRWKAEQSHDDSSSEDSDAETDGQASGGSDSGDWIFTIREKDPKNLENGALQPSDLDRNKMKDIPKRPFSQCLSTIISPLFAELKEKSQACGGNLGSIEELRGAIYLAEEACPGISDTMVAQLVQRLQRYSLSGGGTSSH

[6] = target: Fibroblast growth factor receptor 4 (Homo sapiens) (UniProt P22455); experiment: Inhibition of FGFR4 at 1 uM; procedure, shortened: as §2
Sequence of Fibroblast growth factor receptor 4 (Homo sapiens) (P22455 22-802 limits assumed): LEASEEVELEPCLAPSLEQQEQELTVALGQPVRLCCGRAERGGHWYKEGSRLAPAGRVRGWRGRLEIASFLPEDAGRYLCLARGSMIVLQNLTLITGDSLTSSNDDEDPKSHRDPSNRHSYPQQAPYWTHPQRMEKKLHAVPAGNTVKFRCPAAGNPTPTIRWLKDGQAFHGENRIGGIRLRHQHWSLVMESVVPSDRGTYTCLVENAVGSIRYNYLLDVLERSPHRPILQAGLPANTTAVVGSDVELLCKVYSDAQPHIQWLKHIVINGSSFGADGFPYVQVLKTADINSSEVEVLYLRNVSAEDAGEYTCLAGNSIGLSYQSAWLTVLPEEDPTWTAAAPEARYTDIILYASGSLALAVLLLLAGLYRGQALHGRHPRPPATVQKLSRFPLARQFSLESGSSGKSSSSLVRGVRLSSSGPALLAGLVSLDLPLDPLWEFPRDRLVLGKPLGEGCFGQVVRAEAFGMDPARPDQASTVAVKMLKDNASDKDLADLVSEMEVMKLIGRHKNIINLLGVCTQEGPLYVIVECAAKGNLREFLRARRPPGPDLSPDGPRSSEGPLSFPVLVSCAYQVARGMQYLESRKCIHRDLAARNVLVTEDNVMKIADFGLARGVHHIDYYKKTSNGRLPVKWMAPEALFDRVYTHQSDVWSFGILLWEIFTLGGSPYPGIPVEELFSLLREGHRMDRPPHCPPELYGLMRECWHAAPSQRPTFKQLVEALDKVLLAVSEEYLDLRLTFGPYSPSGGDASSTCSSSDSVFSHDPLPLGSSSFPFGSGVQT

[7] = target: T1, Ephrin type-B receptor 3 (Homo sapiens) (UniProt P54753); experiment: Inhibition of EPHB3 at 1 uM
T1 sequence (whole entry): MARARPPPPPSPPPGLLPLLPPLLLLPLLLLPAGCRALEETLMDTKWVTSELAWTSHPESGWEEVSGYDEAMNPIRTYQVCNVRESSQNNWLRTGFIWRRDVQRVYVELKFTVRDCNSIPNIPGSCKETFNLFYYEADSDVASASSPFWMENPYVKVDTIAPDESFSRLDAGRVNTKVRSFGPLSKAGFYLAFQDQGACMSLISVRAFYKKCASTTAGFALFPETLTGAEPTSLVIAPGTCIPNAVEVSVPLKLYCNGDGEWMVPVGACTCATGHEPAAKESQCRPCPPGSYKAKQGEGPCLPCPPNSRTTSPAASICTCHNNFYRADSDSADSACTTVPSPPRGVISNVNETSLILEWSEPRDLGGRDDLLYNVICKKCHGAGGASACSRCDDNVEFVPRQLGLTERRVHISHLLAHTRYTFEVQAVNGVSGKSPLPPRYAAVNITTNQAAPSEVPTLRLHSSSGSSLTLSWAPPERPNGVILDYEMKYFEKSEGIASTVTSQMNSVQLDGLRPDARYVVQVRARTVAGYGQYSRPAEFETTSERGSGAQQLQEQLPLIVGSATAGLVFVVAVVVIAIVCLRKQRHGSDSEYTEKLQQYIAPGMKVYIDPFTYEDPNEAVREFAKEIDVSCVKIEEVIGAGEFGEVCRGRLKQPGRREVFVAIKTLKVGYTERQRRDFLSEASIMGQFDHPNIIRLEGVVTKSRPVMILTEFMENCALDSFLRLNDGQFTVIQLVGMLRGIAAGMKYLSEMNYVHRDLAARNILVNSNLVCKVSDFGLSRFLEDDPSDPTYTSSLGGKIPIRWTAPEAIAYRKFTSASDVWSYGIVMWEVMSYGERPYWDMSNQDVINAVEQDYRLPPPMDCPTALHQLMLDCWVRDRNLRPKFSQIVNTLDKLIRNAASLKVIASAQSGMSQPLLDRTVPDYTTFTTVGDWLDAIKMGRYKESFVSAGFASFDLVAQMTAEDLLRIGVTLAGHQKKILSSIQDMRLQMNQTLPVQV
Procedure, shortened: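 Single-concentration screen using Ambit Bioscience KINOMEscan technology across a panel of 250–400 kinases. Per-kinase inhibition from this screen was summarized as S(90), the fraction of kinases inhibited by more than 90%.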

[8] = target: T2, cAMP-dependent protein kinase catalytic subunit PRKX (Homo sapiens) (UniProt P51817); experiment: Inhibition of PRKX at 1 uM
T2 sequence (whole entry): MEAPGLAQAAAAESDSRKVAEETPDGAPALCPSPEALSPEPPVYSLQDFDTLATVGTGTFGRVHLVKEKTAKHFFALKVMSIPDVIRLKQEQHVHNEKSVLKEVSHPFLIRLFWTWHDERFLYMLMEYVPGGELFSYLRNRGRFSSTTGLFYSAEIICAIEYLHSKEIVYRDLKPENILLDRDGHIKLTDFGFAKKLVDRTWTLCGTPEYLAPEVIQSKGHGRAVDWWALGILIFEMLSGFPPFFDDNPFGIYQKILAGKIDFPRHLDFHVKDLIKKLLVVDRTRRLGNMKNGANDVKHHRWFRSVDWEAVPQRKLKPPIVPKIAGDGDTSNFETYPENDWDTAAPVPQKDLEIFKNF

[9] = target: Dual specificity tyrosine-phosphorylation-regulated kinase 1B (Homo sapiens) (UniProt Q9Y463); experiment: Inhibition of DYRK1B at 1 uM
Sequence of Dual specificity tyrosine-phosphorylation-regulated kinase 1B (Homo sapiens) (Q9Y463 whole entry, looked up, canonical isoform): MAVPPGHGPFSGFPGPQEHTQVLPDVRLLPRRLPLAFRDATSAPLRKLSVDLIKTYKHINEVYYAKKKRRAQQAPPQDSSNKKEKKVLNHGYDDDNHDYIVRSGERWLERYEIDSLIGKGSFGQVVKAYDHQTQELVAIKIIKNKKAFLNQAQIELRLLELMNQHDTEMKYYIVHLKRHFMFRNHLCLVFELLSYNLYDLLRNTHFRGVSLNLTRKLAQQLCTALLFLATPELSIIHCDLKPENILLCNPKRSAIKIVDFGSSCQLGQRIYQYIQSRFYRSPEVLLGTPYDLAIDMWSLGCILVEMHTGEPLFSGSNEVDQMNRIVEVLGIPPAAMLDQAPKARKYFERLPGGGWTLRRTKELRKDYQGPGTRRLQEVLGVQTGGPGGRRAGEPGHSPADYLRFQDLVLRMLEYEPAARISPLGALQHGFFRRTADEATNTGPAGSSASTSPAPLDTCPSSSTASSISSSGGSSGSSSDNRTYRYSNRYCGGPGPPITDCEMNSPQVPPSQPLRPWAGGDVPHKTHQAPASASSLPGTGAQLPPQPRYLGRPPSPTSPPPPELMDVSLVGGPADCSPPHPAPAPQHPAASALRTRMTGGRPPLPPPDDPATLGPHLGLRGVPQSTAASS

[10] = target: Phosphorylase b kinase gamma catalytic chain, skeletal muscle/heart isoform (Homo sapiens) (UniProt Q16816); experiment: Inhibition of PHKG1 at 1 uM
Sequence of Phosphorylase b kinase gamma catalytic chain, skeletal muscle/heart isoform (Homo sapiens) (Q16816 whole entry, looked up, canonical isoform): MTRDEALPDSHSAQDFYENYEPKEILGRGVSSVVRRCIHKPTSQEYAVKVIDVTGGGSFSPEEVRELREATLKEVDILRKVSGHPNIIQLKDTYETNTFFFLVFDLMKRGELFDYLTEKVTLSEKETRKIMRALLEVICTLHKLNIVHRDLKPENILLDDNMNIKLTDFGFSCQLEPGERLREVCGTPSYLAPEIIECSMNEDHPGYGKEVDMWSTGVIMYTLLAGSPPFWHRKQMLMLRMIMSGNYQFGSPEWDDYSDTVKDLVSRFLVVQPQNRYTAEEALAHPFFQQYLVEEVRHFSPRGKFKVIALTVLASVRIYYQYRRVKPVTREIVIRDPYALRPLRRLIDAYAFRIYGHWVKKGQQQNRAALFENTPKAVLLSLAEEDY

[11] = target: Mitogen-activated protein kinase 7 (Homo sapiens) (UniProt Q13164); experiment: Inhibition of ERK5 at 1 uM
Sequence of Mitogen-activated protein kinase 7 (Homo sapiens) (Q13164 2-816 limits assumed): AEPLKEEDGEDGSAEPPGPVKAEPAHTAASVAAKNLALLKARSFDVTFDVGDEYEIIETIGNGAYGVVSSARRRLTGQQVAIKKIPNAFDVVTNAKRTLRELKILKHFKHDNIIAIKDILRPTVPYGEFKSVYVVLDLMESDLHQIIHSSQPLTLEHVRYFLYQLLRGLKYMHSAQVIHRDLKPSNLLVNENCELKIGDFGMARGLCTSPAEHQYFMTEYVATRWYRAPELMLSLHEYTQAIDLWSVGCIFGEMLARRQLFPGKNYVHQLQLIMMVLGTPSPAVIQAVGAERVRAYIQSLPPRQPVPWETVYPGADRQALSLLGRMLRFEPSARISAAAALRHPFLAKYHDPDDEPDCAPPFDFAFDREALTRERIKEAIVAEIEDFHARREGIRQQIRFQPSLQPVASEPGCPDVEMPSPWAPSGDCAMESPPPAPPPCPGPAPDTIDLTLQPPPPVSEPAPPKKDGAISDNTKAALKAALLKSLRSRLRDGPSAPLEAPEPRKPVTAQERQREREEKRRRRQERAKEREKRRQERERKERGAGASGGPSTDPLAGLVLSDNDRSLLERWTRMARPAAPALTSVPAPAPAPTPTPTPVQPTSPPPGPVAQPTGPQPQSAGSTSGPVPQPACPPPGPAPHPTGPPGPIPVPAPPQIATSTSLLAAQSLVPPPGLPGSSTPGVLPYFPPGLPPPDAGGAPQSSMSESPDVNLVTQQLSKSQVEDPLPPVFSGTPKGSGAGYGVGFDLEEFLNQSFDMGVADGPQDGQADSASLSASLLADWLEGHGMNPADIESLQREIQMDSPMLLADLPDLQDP

Sequence of RAC-beta serine/threonine-protein kinase (Homo sapiens) (P31751 whole entry): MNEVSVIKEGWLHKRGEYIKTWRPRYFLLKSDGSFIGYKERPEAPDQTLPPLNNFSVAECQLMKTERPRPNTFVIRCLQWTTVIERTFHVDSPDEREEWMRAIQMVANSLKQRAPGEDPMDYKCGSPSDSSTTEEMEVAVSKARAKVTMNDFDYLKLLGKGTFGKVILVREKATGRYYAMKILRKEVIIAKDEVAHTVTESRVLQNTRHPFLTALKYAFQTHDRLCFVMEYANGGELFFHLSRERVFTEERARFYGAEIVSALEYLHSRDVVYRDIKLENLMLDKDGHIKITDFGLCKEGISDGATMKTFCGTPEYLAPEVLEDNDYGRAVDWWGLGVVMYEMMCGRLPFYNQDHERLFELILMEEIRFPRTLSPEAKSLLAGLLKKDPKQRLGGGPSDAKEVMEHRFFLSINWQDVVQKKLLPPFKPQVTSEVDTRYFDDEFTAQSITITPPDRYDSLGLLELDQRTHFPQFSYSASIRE

Row | SMILES | inhibition [1] | inhibition [2] | inhibition [3] | inhibition [4] | inhibition [5] | inhibition [6] | inhibition [7] | inhibition [8] | inhibition [9] | inhibition [10] | inhibition [11]
1 | CN1CCN(c2ccc(-c3cnc4c(c3)N(Cc3cc(F)ccc3F)CCN4)cn2)CC1 | < 50% | < 50% | < 50% | 59% | < 50% | < 50% | < 50% | < 50% | < 50% | < 50% | < 50%
2 | O=C(c1ccc(-c2cnc3c(c2)N(Cc2cc(Cl)ccc2C(F)(F)F)CCN3)cc1)N1CCC(N2CCCC2)CC1 | < 50% | < 50% | < 50% | < 50% |  | < 50% | < 50% | < 50% |  | < 50% | 
3 | O=C(c1ccc(-c2cnc3c(c2)N(Cc2cc(Cl)ccc2C(F)(F)F)CCN3)cc1)N1CCCCC1 | < 50% | < 50% | < 50% | < 50% |  | < 50% | < 50% | < 50% |  | < 50% | 
4 | CN1CCN(c2ccc(-c3cnc4c(c3)N(Cc3c(F)ccc(F)c3Cl)CCN4)cn2)CC1 | < 50% | < 50% | < 50% | 84% | < 50% | < 50% | < 50% | < 50% | < 50% | < 50% | < 50%
5 | COC1CCN(C(=O)c2ccc(-c3cnc4c(c3)N(Cc3cc(Cl)ccc3C(F)(F)F)CCN4)cc2)CC1 | < 50% | < 50% | < 50% | < 50% |  | < 50% | < 50% | < 50% |  | < 50% | 
6 | O=C(O)c1ccc(-c2cnc3c(c2)N(Cc2cc(Cl)ccc2C(F)(F)F)CCN3)cc1 | < 50% | < 50% | < 50% | < 50% |  | < 50% | < 50% | < 50% |  | < 50% | 
7 | CC(=O)N1CCN(c2cc(-c3cnc4c(c3)N(Cc3cc(Cl)ccc3C(F)(F)F)CCN4)ccn2)CC1 | < 50% | < 50% | < 50% | < 50% | < 50% | < 50% | < 50% | < 50% | < 50% | < 50% | < 50%
8 | FC(F)(F)c1ccc(Cl)cc1CN1CCNc2ncc(-c3ccnc(N4CCNCC4)c3)cc21 | < 50% | < 50% | < 50% | < 50% | < 50% | < 50% | < 50% | < 50% | < 50% | < 50% | < 50%
9 | CN1CCN(c2ccc(-c3cnc4c(c3)N(Cc3cc(Cl)ccc3C(F)(F)F)CCN4)cn2)CC1 | < 50% | < 50% | < 50% | < 50% | < 50% | < 50% | < 50% | < 50% | < 50% | < 50% | < 50%
10 | CN1CCN(c2ccc(-c3cnc4c(c3)N(Cc3cc(Cl)ccc3Cl)CCN4)cn2)CC1 | < 50% | < 50% | < 50% | < 50% | < 50% | < 50% | < 50% | < 50% | < 50% | < 50% | < 50%
